The text below walks through data of ChEMBL document CHEMBL1149859, “Proteasome inhibition by peptide-semicarbazones” (Bioorg Med Chem, 2008).

Assay [1] can be described thus: Inhibition of human 20S proteasome by fluorescence spectroscopy. A digest of the protocol: (§1)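 20S proteasome (1.3 µg) activated in 25 mM Hepes pH 7.5, 0.5 mM EDTA, 0.033% SDS for 10 min at room temperature. Added to compound in DMSO with 75 µM Suc-LLVY-AMC. AMC release followed 20 min at 30 °C (ex 360, em 465 nm) as RFU/min. IC50 from eight concentrations, triplicates on one day.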

The subject of a further assay is A549. The assay can be described thus: Inhibition of TNF-alpha-induced NF-kappaB transcriptional activation in human A549 cells by SEAP reporter gene assay. In kind it is functional, cell-based. A digest of the protocol: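 A549 cells stably transfected with a pNF-κB-SEAP reporter, seeded at 2 × 10^4/well and attached overnight. Preincubated 5 h with compound at 100, 30, 10, 3, 1, 0.3, 0.1 and 0 µM, then stimulated with 10 ng/ml TNF-α for 22 h. Supernatant SEAP read by chemiluminescence; viability checked in parallel with CellTiter-Blue.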

The subject of a further assay is PBMC. The assay can be described thus: Antiproliferative activity against human peripheral blood mononuclear cells after 48 hrs by ELISA. The class given is cell-based. A digest of the protocol:
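Human PBMC isolated by density gradient, 100,000–200,000 cells/well in RPMI 1640 with 10% heat-inactivated FBS. Stimulated with 20 µg/ml PHA-L and exposed to compound at 0.4–50 µM for 48 h at 37 °C, 5% CO2. BrdU (10 µM) added for a further 4 h. Cells fixed and DNA denatured; incorporated BrdU detected with anti-BrdU-POD.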
In general terms: In an ELISA, binding on a coated surface is turned into a signal by an enzyme label.

Assay [2] can be described thus: Inhibition of peptidylglutamyl peptide hydrolyzing site of human 20S proteasome. The procedure, abridged: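 Peptidylglutamyl-peptide hydrolysing activity of SDS-activated 20S proteasome (1.3 µg; 25 mM Hepes pH 7.5, 0.5 mM EDTA, 0.033% SDS, 10 min preincubation at room temperature). Substrate was 75 µM Z-LLE-βNA with compound in DMSO. Fluorescence followed 20 min at 30 °C as RFU/min. IC50 from eight concentrations, triplicates on one day.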

Assay [3] is described as follows: Inhibition of chymotrypsin-like site of human 20S proteasome. The procedure, abridged:
as §1

Calls of active or inactive are those of the source. The rule behind the calls is not given here.

The term IC50 denotes the midpoint of a concentration-inhibition curve. Higher therefore signals a need for much substance. What is called EC50 is the concentration that produces a half-maximal response. The low end stands for higher potency in that assay, the high end for lower potency in that assay. With `O=C1CN(/N=C/[C@H](Cc2ccccc2)NC(=O)[C@H](Cc2c[nH]c3ccccc23)NC(=O)[C@H](Cc2c[nH]c3ccccc23)NC(=O)OCc2ccncc2)C(=O)N1`, half-maximal inhibition in assay [1] (IC50) was put at 1.6 µM. In the assay with A549, the EC50 is 4.9 µM.

For `NC(=O)N/N=C/[C@H](Cc1ccccc1)NC(=O)[C@H](Cc1c[nH]c2ccccc12)NC(=O)[C@H](Cc1c[nH]c2ccccc12)NC(=O)OCc1ccccc1`, half-maximal inhibition in assay [1] (IC50) was put at 0.2 µM. The compound further came in with an EC50 in the assay on A549 of 5.8 µM.

Consider `O=C1CN(/N=C/[C@H](Cc2ccccc2)NC(=O)[C@H](Cc2c[nH]c3ccccc23)NC(=O)[C@H](Cc2c[nH]c3ccccc23)NC(=O)OCc2ccccc2)C(=O)N1`, for which the IC50 in assay [1] came out at 0.2 µM; with PBMC, 0.7 µM; in assay [2], 1.2 µM; in assay [3] it was 0.2 µM. Besides, the EC50 with A549 was 0.4 µM.

Regarding `O=C1CN(/N=C/[C@H](Cc2c[nH]c3ccccc23)NC(=O)[C@H](Cc2c[nH]c3ccccc23)NC(=O)[C@H](Cc2c[nH]c3ccccc23)NC(=O)OCc2ccccc2)C(=O)N1`, in assay [1], the 50% inhibitory concentration (IC50) was 1.1 µM. This compound also returned a concentration giving a half-maximal response (EC50) in the assay on A549 of 3 µM.

In turn, `O=C1CN(/N=C/[C@@H](Cc2ccccc2)NC(=O)[C@H](Cc2c[nH]c3ccccc23)NC(=O)[C@H](Cc2c[nH]c3ccccc23)NC(=O)OCc2ccccc2)C(=O)N1` came in with an IC50 in assay [1] of 0.4 µM. The EC50 with A549 was 0.8 µM.

Turning to `O=C1CN(/N=C/[C@H](Cc2ccccc2)NC(=O)[C@H](Cc2c[nH]c3ccccc23)NC(=O)[C@H](Cc2c[nH]c3ccccc23)NC(=O)CCc2ccc(O)cc2)C(=O)N1`, in assay [1], the IC50 turned out to be 0.1 µM. In the assay with A549, this compound yielded a 50% effective concentration (EC50) of 8.7 µM.

Take `O=C1CN(/N=C/[C@H](Cc2ccccc2)NC(=O)[C@H](Cc2c[nH]c3ccccc23)NC(=O)[C@H](Cc2c[nH]c3ccccc23)NC(=O)CCCCC2SCC3NC(=O)NC32)C(=O)N1` (stereo partly drawn): the IC50 came to 0.1 µM in assay [1] and 29 µM with PBMC. In the assay on A549, the result was inactive.

For `NC(=O)N/N=C/[C@H](Cc1c[nH]c2ccccc12)NC(=O)[C@H](Cc1c[nH]c2ccccc12)NC(=O)[C@H](Cc1c[nH]c2ccccc12)NC(=O)OCc1ccccc1`, the IC50 amounted to 0.1 µM in assay [1], 1.4 µM with PBMC, 3.7 µM in assay [2] and 0.1 µM in assay [3]. In addition, in the assay on A549, the concentration giving a half-maximal response (EC50) was found to be 1.8 µM.
